Reference: ChEMBL document CHEMBL2331439 (J Med Chem, 2013)

What was measured:
[1] = biological target: Proto-oncogene tyrosine-protein kinase receptor Ret (Homo sapiens) (UniProt P07949); assay: Inhibition of recombinant RET (unknown origin) at 5 uM by FRET-based Z'-LYTE assay
In short: (§1)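 Z'-LYTE FRET peptide (coumarin/fluorescein) phosphorylation was followed by protease development. Wells included a protease control for interference with development and a fluorescence control for interference with the FRET read. Values above 100% or below 0% were treated as maximal or no inhibition.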

[2] = biological target: Phosphorylase b kinase gamma catalytic chain, liver/testis isoform (Homo sapiens) (UniProt P15735); assay: Inhibition of recombinant PHKG2 (unknown origin) at 5 uM by FRET-based Z'-LYTE assay
In short: (§2)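 Single-point panel screen at 5 μM in duplicate. ATP is at the apparent Km of each kinase, and the Z'-LYTE FRET peptide substrate is used. Each point has two control wells: a protease control for interference with development and a fluorescence control for interference with the FRET read-out. Values above 100% are treated as maximal inhibition and values below 0% as none.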

[3] = biological target: Tyrosine-protein kinase SYK (Homo sapiens) (UniProt P43405); assay: Inhibition of recombinant SYK (unknown origin) at 5 uM by FRET-based Z'-LYTE assay; in short: as §1
[4] = biological target: Rho-associated protein kinase 1 (Homo sapiens) (UniProt Q13464); assay: Inhibition of recombinant ROCK1 (unknown origin) at 5 uM by FRET-based Z'-LYTE assay; in short: as §1
[5] = biological target: AMP-activated protein kinase (AMPK) alpha-1/beta-1/gamma-1 (Homo sapiens) (UniProt P54619+Q9Y478+Q13131); assay: Inhibition of recombinant AMPK A1/B1/G1 (unknown origin) at 5 uM by FRET-based Z'-LYTE assay; type: protein-complex assay; in short: as §2
[6] = biological target: Mitogen-activated protein kinase 14 (Homo sapiens, UniProt Q16539); assay: Inhibition of recombinant MAPK14 (unknown origin) by FRET-based Z'-LYTE assay
[7] = biological target: T1, Serine/threonine-protein kinase Nek1 (Homo sapiens, UniProt Q96PY6); assay: Inhibition of recombinant NEK1 (unknown origin) by FRET-based Z'-LYTE assay
T1 sequence (Q96PY6 whole entry): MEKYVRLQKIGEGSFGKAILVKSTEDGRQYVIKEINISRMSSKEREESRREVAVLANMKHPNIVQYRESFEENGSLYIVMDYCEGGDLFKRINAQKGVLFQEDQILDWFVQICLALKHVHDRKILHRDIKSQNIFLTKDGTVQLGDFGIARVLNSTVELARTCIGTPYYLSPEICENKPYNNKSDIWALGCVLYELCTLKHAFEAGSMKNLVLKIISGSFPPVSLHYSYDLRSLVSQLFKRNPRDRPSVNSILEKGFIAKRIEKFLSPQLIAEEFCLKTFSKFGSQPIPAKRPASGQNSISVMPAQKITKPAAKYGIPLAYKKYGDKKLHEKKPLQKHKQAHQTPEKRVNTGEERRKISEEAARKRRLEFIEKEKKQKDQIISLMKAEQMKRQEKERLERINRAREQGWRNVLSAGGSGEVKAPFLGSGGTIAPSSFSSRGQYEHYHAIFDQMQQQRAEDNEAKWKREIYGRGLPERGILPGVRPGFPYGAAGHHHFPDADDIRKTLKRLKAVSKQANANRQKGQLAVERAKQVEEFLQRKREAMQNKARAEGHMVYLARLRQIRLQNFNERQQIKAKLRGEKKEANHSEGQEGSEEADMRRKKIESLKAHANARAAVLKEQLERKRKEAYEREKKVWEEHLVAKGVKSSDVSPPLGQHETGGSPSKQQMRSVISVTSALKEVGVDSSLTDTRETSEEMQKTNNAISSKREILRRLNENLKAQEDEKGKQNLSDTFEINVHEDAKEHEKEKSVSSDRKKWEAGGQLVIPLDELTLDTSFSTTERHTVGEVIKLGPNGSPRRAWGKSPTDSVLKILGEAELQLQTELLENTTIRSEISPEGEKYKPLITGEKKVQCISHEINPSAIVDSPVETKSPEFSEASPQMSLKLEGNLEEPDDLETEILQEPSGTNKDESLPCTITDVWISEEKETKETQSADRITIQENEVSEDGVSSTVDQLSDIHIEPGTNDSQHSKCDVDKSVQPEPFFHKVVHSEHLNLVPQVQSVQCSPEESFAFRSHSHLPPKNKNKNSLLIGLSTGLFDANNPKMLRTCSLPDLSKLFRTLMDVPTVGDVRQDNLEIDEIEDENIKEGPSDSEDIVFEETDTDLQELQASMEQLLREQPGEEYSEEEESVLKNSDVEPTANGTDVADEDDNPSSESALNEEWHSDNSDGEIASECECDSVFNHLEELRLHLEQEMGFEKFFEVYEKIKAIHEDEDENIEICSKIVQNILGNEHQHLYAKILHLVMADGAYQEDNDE

[8] = biological target: Dual specificity mitogen-activated protein kinase kinase 1 (Homo sapiens, UniProt Q02750); assay: Inhibition of recombinant MEK1 (unknown origin) by cascade reaction assay
[9] = biological target: Mitogen-activated protein kinase 1 (Homo sapiens, UniProt P28482); assay: Inhibition of recombinant ERK2 (unknown origin) by FRET-based Z'-LYTE assay
[10] = biological target: AMP-activated protein kinase (AMPK) alpha-1/beta-1/gamma-1 (Homo sapiens, UniProt P54619+Q13131+Q9Y478); assay: Inhibition of recombinant AMPK A1/B1/G1 (unknown origin) by FRET-based Z'-LYTE assay; type: protein-complex assay
[11] = biological target: Epidermal growth factor receptor (Homo sapiens) (UniProt P00533); assay: Inhibition of recombinant EGFR (unknown origin) at 5 uM by FRET-based Z'-LYTE assay; in short: as §2
[12] = biological target: Serine/threonine-protein kinase mTOR (Homo sapiens) (UniProt P42345); assay: Inhibition of recombinant FRAP1 (unknown origin) at 5 uM by FRET-based Z'-LYTE assay; in short: as §2
[13] = biological target: Activin receptor type-1B (Homo sapiens) (UniProt P36896); assay: Inhibition of recombinant ACVR1B (unknown origin) at 5 uM by FRET-based Z'-LYTE assay; in short: as §2
[14] = biological target: Interleukin-1 receptor-associated kinase 4 (Homo sapiens) (UniProt Q9NWZ3); assay: Inhibition of recombinant IRAK4 (unknown origin) at 5 uM by FRET-based Z'-LYTE assay; in short: as §2
[15] = biological target: Casein kinase II subunit alpha (Homo sapiens) (UniProt P68400); assay: Inhibition of recombinant CSNK2A1 (unknown origin) at 5 uM by FRET-based Z'-LYTE assay; in short: as §2
[16] = biological target: Serine/threonine-protein kinase pim-1 (Homo sapiens) (UniProt P11309); assay: Inhibition of recombinant PIM1 (unknown origin) at 5 uM by FRET-based Z'-LYTE assay; in short: as §2
[17] = biological target: Mitogen-activated protein kinase 8 (Homo sapiens) (UniProt P45983); assay: Inhibition of recombinant MAPK8 (unknown origin) at 5 uM by FRET-based Z'-LYTE assay; in short: as §2
[18] = biological target: Vascular endothelial growth factor receptor 2 (Homo sapiens, UniProt P35968); conditions: 5 uM

Interleukin-1 receptor-associated kinase 4 (Homo sapiens), sequence (Q9NWZ3 whole entry): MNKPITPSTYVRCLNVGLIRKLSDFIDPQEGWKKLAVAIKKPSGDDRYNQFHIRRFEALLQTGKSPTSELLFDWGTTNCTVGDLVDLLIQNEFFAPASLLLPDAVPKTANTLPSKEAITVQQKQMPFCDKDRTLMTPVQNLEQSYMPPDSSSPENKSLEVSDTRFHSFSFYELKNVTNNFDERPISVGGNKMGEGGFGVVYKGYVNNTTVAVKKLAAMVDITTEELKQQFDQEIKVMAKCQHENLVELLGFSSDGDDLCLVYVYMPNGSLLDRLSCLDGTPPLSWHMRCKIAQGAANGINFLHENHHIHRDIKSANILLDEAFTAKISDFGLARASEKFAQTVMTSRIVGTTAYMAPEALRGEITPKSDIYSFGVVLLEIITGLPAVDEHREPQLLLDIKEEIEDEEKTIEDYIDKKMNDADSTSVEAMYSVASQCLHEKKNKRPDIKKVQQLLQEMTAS
Mitogen-activated protein kinase 1, sequence (P28482 whole entry): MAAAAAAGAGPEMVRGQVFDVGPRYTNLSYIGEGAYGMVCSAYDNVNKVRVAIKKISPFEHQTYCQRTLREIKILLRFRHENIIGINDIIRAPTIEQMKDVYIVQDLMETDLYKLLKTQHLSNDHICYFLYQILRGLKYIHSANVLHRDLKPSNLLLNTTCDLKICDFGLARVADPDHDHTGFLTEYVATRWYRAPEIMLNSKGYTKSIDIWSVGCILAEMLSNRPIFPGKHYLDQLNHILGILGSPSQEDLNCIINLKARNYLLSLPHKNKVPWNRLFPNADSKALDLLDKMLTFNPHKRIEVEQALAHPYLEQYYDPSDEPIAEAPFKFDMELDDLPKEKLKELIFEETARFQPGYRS
Mitogen-activated protein kinase 8 (Homo sapiens), sequence (P45983 whole entry): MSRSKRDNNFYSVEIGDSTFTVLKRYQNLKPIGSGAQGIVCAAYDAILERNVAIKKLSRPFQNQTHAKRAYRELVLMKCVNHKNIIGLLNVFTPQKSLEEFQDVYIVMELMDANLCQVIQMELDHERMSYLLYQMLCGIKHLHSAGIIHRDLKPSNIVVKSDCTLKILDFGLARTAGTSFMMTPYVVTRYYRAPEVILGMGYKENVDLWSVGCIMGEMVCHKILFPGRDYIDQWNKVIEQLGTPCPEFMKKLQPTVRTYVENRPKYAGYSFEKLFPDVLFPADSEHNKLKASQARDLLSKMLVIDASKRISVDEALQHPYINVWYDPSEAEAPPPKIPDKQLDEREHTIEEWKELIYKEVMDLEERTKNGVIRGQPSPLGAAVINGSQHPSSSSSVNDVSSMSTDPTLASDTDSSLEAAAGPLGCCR
Serine/threonine-protein kinase pim-1 (Homo sapiens), sequence (P11309 whole entry, looked up): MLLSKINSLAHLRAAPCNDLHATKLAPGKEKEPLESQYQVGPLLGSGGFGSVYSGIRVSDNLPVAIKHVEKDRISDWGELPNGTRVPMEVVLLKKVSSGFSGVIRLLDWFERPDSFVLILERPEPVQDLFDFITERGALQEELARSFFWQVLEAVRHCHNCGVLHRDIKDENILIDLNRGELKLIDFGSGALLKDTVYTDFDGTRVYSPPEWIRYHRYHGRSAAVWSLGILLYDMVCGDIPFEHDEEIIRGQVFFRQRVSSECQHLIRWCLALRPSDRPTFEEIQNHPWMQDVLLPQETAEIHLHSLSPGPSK
Phosphorylase b kinase gamma catalytic chain, liver/testis isoform (Homo sapiens), sequence (P15735 whole entry, canonical isoform): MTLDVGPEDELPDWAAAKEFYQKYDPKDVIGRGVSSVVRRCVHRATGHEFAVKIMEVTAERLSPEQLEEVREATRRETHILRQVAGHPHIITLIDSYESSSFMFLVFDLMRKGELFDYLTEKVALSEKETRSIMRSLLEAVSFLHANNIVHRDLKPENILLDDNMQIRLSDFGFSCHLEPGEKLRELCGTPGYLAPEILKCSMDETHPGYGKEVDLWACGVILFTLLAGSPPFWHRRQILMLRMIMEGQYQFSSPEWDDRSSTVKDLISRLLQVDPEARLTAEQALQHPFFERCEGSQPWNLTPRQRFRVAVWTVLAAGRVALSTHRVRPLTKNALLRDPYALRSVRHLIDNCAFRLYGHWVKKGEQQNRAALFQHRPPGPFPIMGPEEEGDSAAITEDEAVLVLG
Mitogen-activated protein kinase 14, sequence (Q16539 whole entry): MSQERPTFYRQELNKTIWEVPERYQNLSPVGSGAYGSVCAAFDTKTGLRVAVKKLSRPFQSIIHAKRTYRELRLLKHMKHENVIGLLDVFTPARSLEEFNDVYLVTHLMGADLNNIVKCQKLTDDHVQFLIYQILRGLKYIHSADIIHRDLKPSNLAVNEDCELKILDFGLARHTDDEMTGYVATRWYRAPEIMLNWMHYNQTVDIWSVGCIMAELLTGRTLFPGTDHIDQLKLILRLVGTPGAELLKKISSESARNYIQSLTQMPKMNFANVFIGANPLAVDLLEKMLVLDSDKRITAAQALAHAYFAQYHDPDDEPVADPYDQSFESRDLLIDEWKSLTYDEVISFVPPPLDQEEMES
Casein kinase II subunit alpha (Homo sapiens), sequence (P68400 whole entry, looked up): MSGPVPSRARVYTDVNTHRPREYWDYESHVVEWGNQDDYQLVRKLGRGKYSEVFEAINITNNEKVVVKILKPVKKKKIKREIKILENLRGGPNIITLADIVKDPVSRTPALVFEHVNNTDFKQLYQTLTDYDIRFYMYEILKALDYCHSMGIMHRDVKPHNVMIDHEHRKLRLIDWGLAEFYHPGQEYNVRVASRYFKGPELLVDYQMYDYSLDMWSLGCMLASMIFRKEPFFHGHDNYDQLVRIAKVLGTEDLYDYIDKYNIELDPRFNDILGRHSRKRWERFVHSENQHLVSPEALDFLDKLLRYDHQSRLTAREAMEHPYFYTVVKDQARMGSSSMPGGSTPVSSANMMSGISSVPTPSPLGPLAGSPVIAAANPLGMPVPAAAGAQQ
Activin receptor type-1B (Homo sapiens), sequence (P36896 whole entry): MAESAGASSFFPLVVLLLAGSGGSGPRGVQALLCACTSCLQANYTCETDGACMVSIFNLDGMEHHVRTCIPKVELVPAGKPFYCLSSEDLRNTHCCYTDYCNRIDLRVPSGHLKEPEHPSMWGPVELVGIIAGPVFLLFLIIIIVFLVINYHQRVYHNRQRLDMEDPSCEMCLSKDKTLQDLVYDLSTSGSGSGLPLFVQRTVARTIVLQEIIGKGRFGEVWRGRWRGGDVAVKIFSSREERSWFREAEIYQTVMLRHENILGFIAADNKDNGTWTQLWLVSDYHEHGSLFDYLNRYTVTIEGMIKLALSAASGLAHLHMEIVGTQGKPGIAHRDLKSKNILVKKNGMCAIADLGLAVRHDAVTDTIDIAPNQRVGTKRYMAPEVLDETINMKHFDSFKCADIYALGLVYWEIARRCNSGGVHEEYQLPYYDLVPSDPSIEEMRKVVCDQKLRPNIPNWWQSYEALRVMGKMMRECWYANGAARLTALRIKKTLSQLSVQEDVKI
Proto-oncogene tyrosine-protein kinase receptor Ret (Homo sapiens), sequence (P07949 whole entry): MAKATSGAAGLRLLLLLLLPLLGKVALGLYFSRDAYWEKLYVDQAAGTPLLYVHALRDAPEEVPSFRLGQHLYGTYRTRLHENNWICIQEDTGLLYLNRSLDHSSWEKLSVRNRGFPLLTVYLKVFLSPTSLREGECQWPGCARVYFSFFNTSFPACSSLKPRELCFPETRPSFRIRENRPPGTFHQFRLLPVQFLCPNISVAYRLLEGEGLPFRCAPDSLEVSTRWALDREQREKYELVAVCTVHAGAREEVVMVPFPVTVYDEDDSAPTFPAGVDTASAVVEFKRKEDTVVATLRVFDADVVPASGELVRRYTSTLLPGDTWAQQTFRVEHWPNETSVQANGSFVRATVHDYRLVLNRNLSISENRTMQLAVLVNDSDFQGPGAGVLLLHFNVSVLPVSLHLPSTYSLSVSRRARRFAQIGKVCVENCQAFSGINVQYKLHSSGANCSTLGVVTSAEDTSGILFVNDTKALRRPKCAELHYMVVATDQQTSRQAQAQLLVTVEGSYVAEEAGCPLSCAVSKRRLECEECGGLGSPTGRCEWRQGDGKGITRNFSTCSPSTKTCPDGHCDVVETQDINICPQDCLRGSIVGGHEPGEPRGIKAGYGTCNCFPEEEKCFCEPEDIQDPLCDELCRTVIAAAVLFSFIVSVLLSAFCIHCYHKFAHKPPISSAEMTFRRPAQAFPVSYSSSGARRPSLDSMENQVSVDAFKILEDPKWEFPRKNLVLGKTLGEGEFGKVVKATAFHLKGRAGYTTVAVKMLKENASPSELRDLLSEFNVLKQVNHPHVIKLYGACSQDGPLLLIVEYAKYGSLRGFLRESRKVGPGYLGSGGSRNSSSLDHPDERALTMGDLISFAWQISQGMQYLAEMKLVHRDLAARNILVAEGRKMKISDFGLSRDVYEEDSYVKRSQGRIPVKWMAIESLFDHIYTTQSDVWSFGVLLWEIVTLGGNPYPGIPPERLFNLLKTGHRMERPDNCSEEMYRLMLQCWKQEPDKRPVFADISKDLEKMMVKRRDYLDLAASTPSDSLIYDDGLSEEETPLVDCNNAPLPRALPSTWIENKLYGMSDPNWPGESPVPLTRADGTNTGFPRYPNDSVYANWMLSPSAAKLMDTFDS
Dual specificity mitogen-activated protein kinase kinase 1, sequence (Q02750 whole entry): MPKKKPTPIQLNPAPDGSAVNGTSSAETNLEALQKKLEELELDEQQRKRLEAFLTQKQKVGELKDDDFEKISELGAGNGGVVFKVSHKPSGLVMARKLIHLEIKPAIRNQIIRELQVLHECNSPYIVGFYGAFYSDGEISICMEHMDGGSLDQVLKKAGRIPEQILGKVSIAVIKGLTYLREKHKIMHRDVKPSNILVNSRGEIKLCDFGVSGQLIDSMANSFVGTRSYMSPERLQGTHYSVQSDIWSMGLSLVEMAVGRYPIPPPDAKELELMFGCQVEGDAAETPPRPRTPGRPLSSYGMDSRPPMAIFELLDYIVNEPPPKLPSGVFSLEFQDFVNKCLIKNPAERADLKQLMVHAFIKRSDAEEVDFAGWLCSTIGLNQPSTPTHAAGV

O=C1/C(=C/c2ccccn2)CNC/C1=C\c1ccccn1
inhibition [1]: 21% | inhibition [2]: 37% | inhibition [3]: 45% | inhibition [4]: 58% | inhibition [5]: 95% | IC50 [6]: 35000 nM | IC50 [7]: 500 nM | IC50 [8]: 1100 nM | IC50 [9]: 4000 nM | IC50 [10]: 1500 nM | inhibition [11]: -9% | inhibition [12]: -5% | inhibition [13]: 1% | inhibition [14]: 5% | inhibition [15]: 5% | inhibition [16]: 10% | inhibition [17]: 16% | inhibition [18]: 89%
